Test results from ChEMBL document CHEMBL4033778, “Species-Selective Pyrimidineamine Inhibitors of Trypanosoma brucei S-Adenosylmethionine Decarboxylase” (J Med Chem, 2018).
Calls of active or inactive are those of the source. No cut-off for these calls is given here.

Columns and labels:
[1] = molecular target: T1, S-adenosylmethionine decarboxylase proenzyme (Homo sapiens, UniProt P17707); assay: Inhibition of recombinant human N-terminal His6-tagged AdoMetDC expressed in Escherichia coli BL21/DE3 cells at pH 7.2 by RapidFire-MS-based enzyme activity assay
T1 sequence (P17707 whole entry): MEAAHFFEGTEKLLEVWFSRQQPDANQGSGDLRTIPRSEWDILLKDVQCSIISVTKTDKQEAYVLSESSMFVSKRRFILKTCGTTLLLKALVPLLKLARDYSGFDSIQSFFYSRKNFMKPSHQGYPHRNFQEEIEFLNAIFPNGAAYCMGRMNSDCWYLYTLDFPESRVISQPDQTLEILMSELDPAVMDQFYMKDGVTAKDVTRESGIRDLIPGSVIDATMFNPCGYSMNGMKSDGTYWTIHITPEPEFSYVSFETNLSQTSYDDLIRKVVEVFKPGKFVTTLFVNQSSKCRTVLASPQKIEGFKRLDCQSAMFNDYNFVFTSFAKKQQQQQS

[2] = test system: Trypanosoma brucei brucei; assay: Antitrypanosomal activity against blood stream form Trypanosoma brucei brucei Lister 427 at 100 uM after 48 hrs by CellTiter-Glo assay; assay type: functional
How it was run: (§1)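 Bloodstream-form parasites grown in HMI-19 with fetal bovine serum, exposed 48 h to a 3-fold serial dilution (0.0038–25 μM or 0.015–100 μM final; 0.1% DMSO vehicle). Cell density read by ATP bioluminescence (CellTiter-Glo). Triplicate; EC50 from normalized response vs log concentration fit, bottom fixed at 0, Hill slope fixed at –8 when curve steepness gave ambiguous fit. Percent inhibition given at top concentration when <50%.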

[3] = Inhibition of recombinant Trypanosoma brucei N-terminal His6-tagged AdoMetDC/prozyme hetrodimer expressed in Escherichia coli BL21/DE3 cells at pH 7.2 by RapidFire-MS-based enzyme activity assay
[4] = Inhibition of recombinant Trypanosoma brucei N-terminal His6-tagged AdoMetDC/prozyme hetrodimer expressed in Escherichia coli BL21/DE3 cells at pH 6.8 by RapidFire-MS-based enzyme activity assay
[5] = Inhibition of recombinant Trypanosoma brucei N-terminal His6-tagged AdoMetDC/prozyme hetrodimer expressed in Escherichia coli BL21/DE3 cells at pH 7.7 by RapidFire-MS-based enzyme activity assay
[6] = Competitive inhibition of recombinant Trypanosoma brucei N-terminal His6-tagged AdoMetDC/prozyme hetrodimer expressed in Escherichia coli BL21/DE3 cells using S-adenosyl-L-methionine as substrate preincubated for 30 mins followed by substrate addition measured every 5 mins by double-reciprocal Lineweaver-Burk plot analysis
Liver [7] = assay: Metabolic stability in CD-1 mouse pooled liver microsomes at 1 uM in presence of NADPH measured up to 30 mins by LC-MS/MS method; assay type: ADME, microsome; details: 0.5 h
human MDR1 (P-gp) = assay: Apparent permeability from basolateral side to apical side in MDCK2 harboring human MDR1 cells in absence of Pgp inhibitor GF120918 at 10 to 20 uM after 60 mins by LC-MS/MS method; assay type: ADME, cell-based, Canis lupus familiaris, MDCK-II; details: dog, MDCK-MDR1
How it was run: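 MDCKII-hMDR1 monolayer permeability measured with or without Pgp inhibitor GF120918.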

Liver [8] = assay: Metabolic stability in mixed gender human pooled liver microsomes at 1 uM in presence of NADPH measured up to 30 mins by LC-MS/MS method; assay type: ADME, microsome; details: 0.5 h
[9] = molecular target: T2, S-adenosylmethionine decarboxylase proenzyme (Trypanosoma brucei brucei) (UniProt P50244); assay: Inhibition of AdoMetDC in bloodstream form Trypanosoma brucei brucei Lister 427 assessed as increase in prozyme level at 1.5 times EC50 after 24 hrs by Western blot method
T2 sequence (whole entry): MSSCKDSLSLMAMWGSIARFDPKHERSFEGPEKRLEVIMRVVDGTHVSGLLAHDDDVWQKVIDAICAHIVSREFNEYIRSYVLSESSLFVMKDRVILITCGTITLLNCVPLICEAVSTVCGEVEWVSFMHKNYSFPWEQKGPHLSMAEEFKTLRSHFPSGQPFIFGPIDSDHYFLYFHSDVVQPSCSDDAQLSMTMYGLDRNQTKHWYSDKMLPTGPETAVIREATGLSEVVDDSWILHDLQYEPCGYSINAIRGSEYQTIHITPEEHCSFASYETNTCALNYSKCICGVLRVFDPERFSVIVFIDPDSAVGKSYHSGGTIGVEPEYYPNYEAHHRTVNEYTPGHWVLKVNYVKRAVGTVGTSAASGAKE

Trypanosoma brucei [10] = assay: Reversible inhibition of recombinant Trypanosoma brucei N-terminal His6-tagged AdoMetDC/prozyme hetrodimer expressed in Escherichia coli BL21/DE3 cells using S-adenosyl-L-methionine as substrate preincubated for 30 mins followed by 100 fold dilution and substrate addition measured every 5 mins by RapidFire-mass spectrometry
[11] = molecular target: T3, S-adenosylmethionine decarboxylase proenzyme (Homo sapiens) (UniProt P17707); assay: Inhibition of recombinant human N-terminal His6-tagged AdoMetDC expressed in Escherichia coli BL21/DE3 cells at 180 uM at pH 7.2 by RapidFire-MS-based enzyme activity assay
T3 sequence (whole entry): T1 sequence (P17707 whole entry)

Trypanosoma brucei [12] = assay: Ratio of IC50 for recombinant Trypanosoma brucei N-terminal His6-tagged AdoMetDC/prozyme hetrodimer expressed in Escherichia coli BL21/DE3 cells at pH 7.7 to IC50 for recombinant Trypanosoma brucei N-terminal His6-tagged AdoMetDC/prozyme hetrodimer expressed in Escherichia coli BL21/DE3 cells at pH 6.8
[13] = molecular target: T3, S-adenosylmethionine decarboxylase proenzyme (Homo sapiens); assay: Inhibition of recombinant human N-terminal His6-tagged AdoMetDC expressed in Escherichia coli BL21/DE3 cells at 63 uM at pH 7.2 by RapidFire-MS-based enzyme activity assay
[14] = test system: Trypanosoma brucei brucei; assay: Antitrypanosomal activity against bloodstream form Trypanosoma brucei brucei Lister 427 after 48 hrs by CellTiter-Glo assay; assay type: functional; details: Lister 427, 48 h; how it was run: as §1
Trypanosoma brucei [15] = assay: Inhibition of recombinant Trypanosoma brucei N-terminal His6-tagged AdoMetDC/prozyme hetrodimer expressed in Escherichia coli BL21/DE3 cells at 63 uM at pH 7.2 by RapidFire-MS-based enzyme activity assay
How it was run: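 Steady-state decarboxylation of S-adenosyl-L-methionine by purified TbAdoMetDC/prozyme at pH 7.2; decarboxylated AdoMet product read by RapidFire–MS. Inhibitor added from DMSO to 2% final DMSO. Percent inhibition reported at the top tested concentration when mean inhibition stayed below 50%; triplicate.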

SMILES | IC50 [1] [µM] | inhibition [11] [%] | IC50 [3] [µM] | IC50 [4] [µM] | further results
Nc1cc(Nc2cc(Cl)cc(Cl)c2)nc(N)n1 | > 180 |  | 48 | 5.8 | 
Cc1cc(Nc2cc(Cl)cc(-c3ccccc3)c2)nc(N)n1 |  |  | 3.3 |  | inhibition [13]: 30%
Cc1cc(Nc2cc(Cl)cc(-c3ccoc3)c2)nc(N)n1 |  | 30 | 7.4 |  | IC50 [14]: 7.1 µM
Cc1cc(Nc2cc(Cl)cc(-c3cc4ccccc4o3)c2)nc(N)n1 | > 63 |  |  |  | inhibition (Trypanosoma brucei [15]): 23%

More lines, main results first:

IC50 [1] [µM] | inhibition [11] [%] | SMILES | IC50 [3] [µM] | IC50 [4] [µM] | further results
> 180 |  | Cc1cc(Nc2cc(Cl)cc(Cl)c2O)nc(N)n1 | 37 |  | Activity [2]: 26%
 | 27 | Cc1cc(Nc2cc(Cl)cc(Cl)c2)nc(N)n1 | 3.7 | 0.5 | IC50 [5]: 30 µM; Ki [6]: 2.6 µM; Stability (Liver [7]): Unstable; Papp B→A at 1 h, up to 20 µM (human MDR1 (P-gp)): 135 nm/s; Stability (Liver [8]): Unstable; inhibition [9]: Active; inhibition (Trypanosoma brucei [10]): Active; Ratio IC50 (Trypanosoma brucei [12]): 60
